Test results reported in the M2OR odorant receptor database.
Numbering of substitutions follows the chain as printed.

How the values were obtained:
Conditions in all cases: stereoisomer not certain
OR7A5 M81I = tested on: T1, OR7A5 M81I
T1 sequence (whole entry): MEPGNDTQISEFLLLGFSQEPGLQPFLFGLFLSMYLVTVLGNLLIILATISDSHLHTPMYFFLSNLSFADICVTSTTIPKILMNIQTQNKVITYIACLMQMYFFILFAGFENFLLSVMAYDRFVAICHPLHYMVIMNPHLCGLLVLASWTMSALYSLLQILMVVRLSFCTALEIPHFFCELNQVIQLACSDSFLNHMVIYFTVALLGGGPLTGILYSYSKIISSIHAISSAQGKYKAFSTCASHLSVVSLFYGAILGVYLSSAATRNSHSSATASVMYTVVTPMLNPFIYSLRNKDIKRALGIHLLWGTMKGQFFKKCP
Outline: (§1)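 Whether a receptor–molecule pair is responsive (active) rests on the original authors' judgment that its measured signal was statistically different from baseline. Pairs without that judgment are non-responsive (inactive). Sources used varied assay methods, commonly transient luciferase assays in mammalian cell lines.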

OR7C1 (Homo sapiens) = biological target: T2, OR7C1 (Homo sapiens) (UniProt O76099)
T2 sequence (whole entry): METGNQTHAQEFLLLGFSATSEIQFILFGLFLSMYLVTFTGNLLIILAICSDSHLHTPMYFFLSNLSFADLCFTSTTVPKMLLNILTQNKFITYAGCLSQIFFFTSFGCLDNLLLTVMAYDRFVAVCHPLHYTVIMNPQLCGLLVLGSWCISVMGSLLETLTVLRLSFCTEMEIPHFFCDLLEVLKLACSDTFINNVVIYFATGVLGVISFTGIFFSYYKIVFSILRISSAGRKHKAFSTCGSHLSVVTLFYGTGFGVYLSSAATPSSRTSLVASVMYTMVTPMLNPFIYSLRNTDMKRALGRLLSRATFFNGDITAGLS
Outline: as §1

OR7C1 V126I E171K = tested on: T3, OR7C1 V126I E171K
T3 sequence (whole entry): T2 sequence (whole entry) with V126I, E171K
Outline: as §1

OR7C2 (Homo sapiens) = biological target: T4, OR7C2 (Homo sapiens) (UniProt O60412)
T4 sequence (whole entry): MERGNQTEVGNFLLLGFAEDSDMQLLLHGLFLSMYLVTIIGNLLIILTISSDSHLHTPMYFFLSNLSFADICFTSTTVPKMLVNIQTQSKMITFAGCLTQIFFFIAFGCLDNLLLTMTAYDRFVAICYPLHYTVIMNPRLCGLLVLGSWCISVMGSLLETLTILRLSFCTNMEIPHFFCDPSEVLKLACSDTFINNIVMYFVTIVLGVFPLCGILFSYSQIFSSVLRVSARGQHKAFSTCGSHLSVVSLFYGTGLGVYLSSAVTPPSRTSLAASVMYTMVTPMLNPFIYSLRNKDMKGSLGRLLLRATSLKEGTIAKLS
Outline: as §1

OR7D2 (Homo sapiens) = biological target: T5, OR7D2 (Homo sapiens) (UniProt Q96RA2)
T5 sequence (whole entry): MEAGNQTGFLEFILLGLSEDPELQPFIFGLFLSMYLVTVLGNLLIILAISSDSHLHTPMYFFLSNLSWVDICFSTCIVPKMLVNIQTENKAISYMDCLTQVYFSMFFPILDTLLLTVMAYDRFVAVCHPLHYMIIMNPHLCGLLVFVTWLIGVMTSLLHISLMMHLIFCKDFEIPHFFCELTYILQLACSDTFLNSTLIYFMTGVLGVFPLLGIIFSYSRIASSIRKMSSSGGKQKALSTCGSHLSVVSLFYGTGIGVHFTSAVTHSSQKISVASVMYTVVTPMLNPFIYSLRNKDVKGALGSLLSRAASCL
Outline: as §1

OR7D4 (Homo sapiens) = biological target: T6, OR7D4 (Homo sapiens) (UniProt Q8NG98)
T6 sequence (whole entry): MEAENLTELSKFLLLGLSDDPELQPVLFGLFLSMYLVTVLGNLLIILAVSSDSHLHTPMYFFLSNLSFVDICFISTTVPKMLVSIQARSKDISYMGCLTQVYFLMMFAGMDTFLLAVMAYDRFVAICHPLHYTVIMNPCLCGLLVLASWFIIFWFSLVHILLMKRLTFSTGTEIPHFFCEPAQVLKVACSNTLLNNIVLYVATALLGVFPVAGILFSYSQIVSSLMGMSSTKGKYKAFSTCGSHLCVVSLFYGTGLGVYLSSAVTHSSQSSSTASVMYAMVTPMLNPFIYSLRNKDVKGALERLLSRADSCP
Outline: as §1

OR7D4 R88W = tested on: T7, OR7D4 R88W
T7 sequence (whole entry): T6 sequence (whole entry) with R88W
Outline: as §1

OR7D4 = tested on: T8, OR7D4
T8 sequence (whole entry): T6 sequence (whole entry) with R88W, T133M
Outline: as §1

OR7E24 (Homo sapiens) = biological target: T9, OR7E24 (Homo sapiens) (UniProt Q6IFN5)
T9 sequence (whole entry): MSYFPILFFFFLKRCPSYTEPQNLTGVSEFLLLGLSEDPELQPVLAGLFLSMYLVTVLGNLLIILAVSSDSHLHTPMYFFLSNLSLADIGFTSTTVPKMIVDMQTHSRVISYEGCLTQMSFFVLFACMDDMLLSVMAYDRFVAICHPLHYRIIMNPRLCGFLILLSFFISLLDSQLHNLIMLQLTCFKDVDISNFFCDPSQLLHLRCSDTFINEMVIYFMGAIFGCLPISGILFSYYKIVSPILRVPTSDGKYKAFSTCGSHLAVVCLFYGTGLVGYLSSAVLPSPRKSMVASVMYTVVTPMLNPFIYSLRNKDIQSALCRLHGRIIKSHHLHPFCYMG
Outline: as §1

OR7G1 (Homo sapiens) = biological target: T10, OR7G1 (Homo sapiens) (UniProt Q8NGA0)
T10 sequence (whole entry): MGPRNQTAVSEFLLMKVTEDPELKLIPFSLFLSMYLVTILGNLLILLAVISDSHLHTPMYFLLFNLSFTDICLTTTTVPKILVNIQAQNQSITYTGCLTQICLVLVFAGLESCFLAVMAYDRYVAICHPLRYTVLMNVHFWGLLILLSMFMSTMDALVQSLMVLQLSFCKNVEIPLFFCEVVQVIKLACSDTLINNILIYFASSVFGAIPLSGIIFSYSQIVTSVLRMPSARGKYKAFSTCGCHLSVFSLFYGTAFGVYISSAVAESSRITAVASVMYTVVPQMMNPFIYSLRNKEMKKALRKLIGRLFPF
Outline: as §1

Measured: odorant receptor agonist call;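 also: active if original authors judged signal statistically different from baseline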

CC1=C(O)C(=O)C(C)O1 (configuration not stated)
inactive: all assays above

CC(=O)c1c(C)c([N+](=O)[O-])c(C(C)(C)C)c([N+](=O)[O-])c1C
inactive: OR7C1 (Homo sapiens) | OR7C2 (Homo sapiens) | OR7D2 (Homo sapiens) | OR7D4 (Homo sapiens) | OR7E24 (Homo sapiens) | OR7G1 (Homo sapiens)

CC1CCCCCCCCCCCCC(=O)C1 (configuration not stated)
inactive: OR7C1 (Homo sapiens) | OR7C2 (Homo sapiens) | OR7D2 (Homo sapiens) | OR7D4 (Homo sapiens) | OR7E24 (Homo sapiens) | OR7G1 (Homo sapiens)

CCC(S)C(C)CO (configuration not stated)
inactive: OR7C1 (Homo sapiens) | OR7C2 (Homo sapiens) | OR7D2 (Homo sapiens) | OR7D4 (Homo sapiens) | OR7E24 (Homo sapiens) | OR7G1 (Homo sapiens)

CCCCCCC=CCCC=O
inactive: all assays above

CCC1OC(C)=C(O)C1=O (configuration not stated)
inactive: all assays above

CC1=NC(C)C(C)S1 (configuration not stated)
inactive: all assays above

CC(CO)CS (configuration not stated)
inactive: OR7C1 (Homo sapiens) | OR7C2 (Homo sapiens) | OR7D2 (Homo sapiens) | OR7D4 (Homo sapiens) | OR7E24 (Homo sapiens) | OR7G1 (Homo sapiens)

CC1=C(O)C(=O)OC1C (configuration not stated)
inactive: all assays above

CCCCCC(S)C(C)CO (configuration not stated)
inactive: OR7C1 (Homo sapiens) | OR7C2 (Homo sapiens) | OR7D2 (Homo sapiens) | OR7D4 (Homo sapiens) | OR7E24 (Homo sapiens) | OR7G1 (Homo sapiens)

CCCCC(S)C(C)CO (configuration not stated)
inactive: OR7C1 (Homo sapiens) | OR7C2 (Homo sapiens) | OR7D2 (Homo sapiens) | OR7D4 (Homo sapiens) | OR7E24 (Homo sapiens) | OR7G1 (Homo sapiens)

CCCC(S)CCOC(C)=O (configuration not stated)
inactive: all assays above

CCC1OC(=O)C(O)=C1C (configuration not stated)
inactive: all assays above

CCCCCC(=O)C(C)C(C)=O (configuration not stated)
inactive: OR7C1 (Homo sapiens) | OR7C2 (Homo sapiens) | OR7D2 (Homo sapiens) | OR7D4 (Homo sapiens) | OR7E24 (Homo sapiens) | OR7G1 (Homo sapiens)

Cc1cnc(C)c(C)n1
inactive: all assays above
